Screening results deposited in PubChem by Broad Institute.
DENV2 CPE rescue: protects cells from dengue virus 2 cytopathic effect | actives 1.7% (n = 350,000) | AID 651640 | CPE inhibition, % at 9.99 µM | DENV2-infected cells, cytopathic effect rescue, plate reader; in the data active = CPE inhibition above about 20%, passing the limit was not always enough; tested in BHK-21 cells;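 also: 0% = median of neutral control wells and 100% = median of positive control wells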
PGC1a acetyl inh: modulators of PGC1a acetylation | U2OS PGC1a acetylation, AlphaScreen anti-acetyl-lysine; with virally co-expressed GCN5 acetyltransferase | inhibition, % at 15.6 µM | actives 0.17% (n = 350,000);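 active = every replicate shows inhibition of at least 40%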;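 also: 0% = neutral control wells and 100% = positive control wells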
C2C12 statin: suppressors of simvastatin-induced myotoxicity in C2C12 myotubes; AID 602340; actives 0.78% (n = 330,000); rescue of ATP level, % at 7.49 µM; ATP luminescence, 48 h; scaled: DMSO 0, geranylgeraniol control 100;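 active = mean ATP rescue above about 67%, or every replicate alone reaching that limit, limit read from the data, passing the limit was not always enough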;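 also: myotubes were challenged with 10 µM simvastatin during compound exposure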
SIRT5 inh: sirtuin-5 (human) deacylase inhibition. Purified SirT5, succinyl-peptide AMC, trypsin-coupled fluorescence. actives 1.1% (n = 330,000). inhibition, % at 15 µM; in the data active = inhibition above about 15%
Target sequence (Q9NXA8 whole entry, looked up): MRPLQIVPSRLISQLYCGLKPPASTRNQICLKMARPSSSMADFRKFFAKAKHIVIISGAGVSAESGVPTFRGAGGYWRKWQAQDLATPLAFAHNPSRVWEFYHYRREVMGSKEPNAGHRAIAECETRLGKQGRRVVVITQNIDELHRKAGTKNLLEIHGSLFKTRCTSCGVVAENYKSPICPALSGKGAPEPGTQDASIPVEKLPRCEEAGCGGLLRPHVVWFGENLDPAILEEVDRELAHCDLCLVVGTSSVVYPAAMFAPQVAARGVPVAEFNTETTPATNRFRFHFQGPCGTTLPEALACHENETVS
S100A4 MyoIIA: blocks human S100A4 binding to myosin IIA peptide; P26447; S100A4/TAMRA-MyoIIA peptide fluorescence polarization; inhibition, % at 10.7 µM; actives 0.14% (n = 360,000); AID 652163;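 active = mean inhibition of at least 70% across replicates, with every replicate also reaching that level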
Target sequence (P26447 whole entry, looked up): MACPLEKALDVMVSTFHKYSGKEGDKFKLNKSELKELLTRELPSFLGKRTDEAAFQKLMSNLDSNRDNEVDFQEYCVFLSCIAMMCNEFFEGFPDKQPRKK
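System – human S100A4 monomer protein, biochemical binding assay · Buffer or medium – Calcium-containing HEPES buffer, pH 7.2 · Timing – 5 min between mix addition and reading · Also added – TAMRA-labelled myosin IIA heavy-chain peptide probe, 5 nM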
An asterisk follows results filed as active; ? = inconclusive; . = not tested or not shown. Sampled rows, rich in hits. Any-hit rate of the full collection: about 2.9%.

SMILES	DENV2 CPE rescue	PGC1a acetyl inh	C2C12 statin	SIRT5 inh	S100A4 MyoIIA
C[C@H](CO)N1C[C@H](C)[C@@H](CN(C)Cc2ccc3c(c2)OCO3)Oc2ccc(NC(=O)Cn3cnnn3)cc2CC1=O	-4	-3	3	0	-5
COC(=O)C1=C[C@@H](C(=O)OC)[C@@H]2C3=C(C(=O)[C@@]2(C)NC(=O)c2ccccc2)[C@H](C)C(C(=O)OC)=C(C(=O)OC)[C@@H]3C1	24*	.	-4	-3	-2
C[C@H]1CN([C@@H](C)CO)C(=O)c2cc(C#CC(C)(C)O)cnc2O[C@@H]1CN(C)Cc1ccccn1	-9	4	12	-1	-24
CC(=O)Oc1cc(C)c(Cl)c2c(OC(C)=O)cc(C(C)=O)c(O)c12	2	.	.	.	-1
C[C@H]1CN([C@@H](C)CO)C(=O)Cc2cc(NC(=O)CCC(F)(F)F)ccc2O[C@@H]1CN(C)Cc1ccncc1	.	3	-7	.	0
COc1cc(/C=C/C(=O)O)ccc1O	3	5	-13	.	1
C[C@@H]1CCCCO[C@H](CN(C)C(=O)Nc2ccc(C(F)(F)F)cc2)[C@@H](C)CN([C@H](C)CO)C(=O)c2cc(NS(=O)(=O)c3ccccc3)ccc2O1	37*	0	.	3	-1
CC(=O)N[C@H]1C=C[C@@H](CC(=O)NCc2ccc(Cl)cc2)O[C@H]1CO	?	0	-1	-4	6
C[C@@H]1CN([C@@H](C)CO)S(=O)(=O)c2ccc(C3=CCCC3)cc2O[C@@H]1CN(C)S(=O)(=O)c1ccc(F)cc1	-4	3	-5	-1	4
O=C(OCc1ccccc1)N1CCC2CC1c1ccc(N3CCOCC3)cc12 (centres undefined)	2	-2	0	.	-2
O=C(C1CCCCC1)N1C[C@H](O)[C@@H](n2cc(C3CC3)nn2)C[C@@H]1c1ccccc1	86*	13	0	-1	-1
C[C@@H]1CCCCO[C@H](CN(C)C(=O)C2CCCCC2)[C@H](C)CN([C@H](C)CO)C(=O)c2cc(NC(=O)c3ccncc3)ccc2O1	1	3	26	1	-8
Nc1[nH]c(C(=O)c2ccccc2)c(-c2ccc(Cl)c(F)c2)c1C(=O)NCCc1c[nH]c2ccccc12	3	.	.	39*	-15
Cc1noc(C)c1S(=O)(=O)N(C)C[C@H]1OCCCC[C@@H](C)Oc2ccc(NS(=O)(=O)c3ccc(Cl)cc3)cc2C(=O)N([C@H](C)CO)C[C@@H]1C	-13	1	.	-3	23
O=C(Cc1ccccn1)N1CC2(C1)[C@@H](c1ccccc1)[C@@H](CO)N2C(=O)c1ccncc1	5	.	.	0	-5
c1coc(-c2nc3ccccc3s2)c1	2	2	120*	-1	0
CCCC(=O)Nc1ccc2c(c1)OC[C@@H](C)N(C(=O)CN1CCOCC1)C[C@@H](C)[C@H](OC)CN(C)C2=O	21*	9	-7	8	-7
CN1C(=O)c2cc(NC(=O)c3ccc(F)cc3)ccc2OC[C@H]2O[C@H](CC(=O)O)CC[C@H]21	35*	8	8	3	8
Cc1ccc(-c2nn(-c3ccccc3)cc2C=C2SC(=S)N(CCS(=O)(=O)O)C2=O)cc1	-5	.	-3	55*	-5
C/C=C/c1ccc([C@@H]2[C@@H](CO)N3C(=O)CN(Cc4ccccc4)C[C@H]23)cc1	25*	9	.	-6	-8
CCC(=O)Nc1ccc2c(c1)C(=O)N(C)C[C@H](OC)[C@@H](C)CN(Cc1ccccc1C(=O)O)[C@H](C)CO2	-7	5	15	0	5
C/C=C/c1ccc2c(c1)O[C@H](CN(C)Cc1ccccc1)[C@@H](C)CN([C@@H](C)CO)S2(=O)=O	14	1	-21	18*	-24
C[C@H]1CN([C@@H](C)CO)C(=O)c2cc(NC(=O)CCCCCC(=O)Nc3ccccc3N)ccc2O[C@H]1CN(C)Cc1ccc(Oc2ccccc2)cc1	-7	13	.	17*	-10
O=C(O)CSC1CC(=O)N(c2ccc(Cl)c(Cl)c2)C1=O (centres undefined)	.	0	138*	.	.
COc1ccc(NC(=O)N[C@@H]2CC[C@@H](CCn3cc(-c4ccccc4)nn3)O[C@@H]2CO)cc1	19	0	0	8	9
CCn1c(SCC(=O)Nc2nc(C)c(C(=O)OC)s2)nnc1C(C)C	.	-15	82*	.	.
C[C@H](CO)N1C[C@H](C)[C@H](CN(C)C(=O)NC2CCCCC2)Oc2ccc(NC(=O)Nc3cccc4ccccc34)cc2C1=O	1	-24	-34	.	-7
